{"data": "Results of several laboratories", "note": "Compare with care: the assays were run in different laboratories."}
{"SMILES": "Cn1cnc2c1c(=O)n(CC(=O)Nc1c(Cl)cccc1Cl)c(=O)n2C", "cell line": "NCI-H1975", "test": "cell growth or viability, MTT", "conditions": "6.3 µg", "endpoint": "viability", "value": "56.1%"}
{"SMILES": "Cc1ccc2c(c1C)NC(=O)[C@]21NN=C(c2ccccc2)S1", "cell line": "HEK293", "test": "cell growth or viability, MTT", "conditions": "24 h", "endpoint": "CC50", "value": "100 µM"}
{"SMILES": "CC1c2cc(c(O)cc2O)C(C)c2cc(c(O)cc2O)C(C)c2cc(c(O)cc2O)C(C)c2cc1c(O)cc2O (stereo not drawn)", "cell line": "HEK293", "test": "cell growth or viability, MTT", "conditions": "24 h", "endpoint": "CC50", "value": "14.9 µM"}
{"SMILES": "O=C(O)/C=C/C=C/c1cccc(Oc2cc(Cl)cc(Cl)c2)c1", "cell line": "HEK293", "test": "cell growth or viability, MTT", "conditions": "24 h", "endpoint": "CC50", "value": "> 200 µM"}
{"SMILES": "CCS(=O)(=O)Nc1cccc(-c2cn(C)c(=O)c3ccccc23)c1", "cell line": "MDCK-MDR1", "system": "Caco-2", "endpoint": "Papp", "value": "15 ×10⁻⁶ cm/s"}
{"SMILES": "CC(C)Cn1c(=O)n(C)c(=O)c2c(-c3cncn3C)n(Cc3cccc4ccccc34)nc21", "cell line": "HEK293", "test": "cell growth or viability, MTT", "conditions": "24 h", "endpoint": "CC50", "value": "> 200 µM"}
{"SMILES": "O=C(Sc1cccccc1=O)c1ccc(C(F)(F)F)cc1", "cell line": "HepDES19", "test": "cell growth or viability, MTS", "conditions": "72 h", "endpoint": "CC50", "value": "56.1 µM"}
{"SMILES": "CC1c2cc(c(O)c(O)c2O)C(C)c2cc(c(O)c(O)c2O)C(C)c2cc(c(O)c(O)c2O)C(C)c2cc1c(O)c(O)c2O (stereo not drawn)", "cell line": "HEK293", "test": "cell growth or viability, ATP luminescence", "conditions": "24 h", "endpoint": "CC50", "value": "102 µM"}
{"SMILES": "O=C(Sc1cccccc1=O)c1ccccc1C(F)(F)F", "cell line": "HepDES19", "test": "cell growth or viability, MTS", "conditions": "72 h", "endpoint": "CC50", "value": "8.6 µM"}
{"SMILES": "CCS(=O)(=O)Nc1ccc(OCCOCCOCCOCCOc2ccc(NS(=O)(=O)CC)cc2-c2cn(C)c(=O)c3ccccc23)c(-c2cn(C)c(=O)c3ccccc23)c1", "cell line": "MDCK-MDR1", "system": "Caco-2", "endpoint": "Papp", "value": "0.13 ×10⁻⁶ cm/s"}
{"SMILES": "COc1ccc2cc3[n+](cc2c1OC)CCc1cc2c(cc1-3)OCO2", "cell line": "MDCK-MDR1", "system": "Caco-2", "conditions": "10 µg/mL, 4 h", "endpoint": "Papp A→B", "value": "0.39 ×10⁻⁶ cm/s"}
{"SMILES": "CN1CCC(NCc2cccc(-c3ccc(S(=O)(=O)NCc4ccccc4)cc3)c2)CC1", "cell line": "HEK293", "test": "cell growth or viability, MTT", "conditions": "24 h", "endpoint": "CC50", "value": "32.3 µM"}
{"SMILES": "Cc1ccc2c(=O)n(-c3ccc(F)cc3)c(CCN3C(=O)c4cccc(OC(C)C)c4C3=O)nc2c1", "cell line": "MDCK-MDR1", "system": "Caco-2", "conditions": "1 µM, 90 min, pH 7.4", "endpoint": "Papp A→B", "value": "30 ×10⁻⁶ cm/s"}
{"SMILES": "O=c1cccccc1SSc1cccccc1=O", "cell line": "HepDES19", "test": "cell growth or viability, MTS", "conditions": "72 h", "endpoint": "CC50", "value": "9.6 µM"}
{"SMILES": "COC(=O)c1ccccc1-c1c2ccc(=N)cc-2oc2cc(N)ccc12", "cell line": "MDR1", "system": "MDCK-MDR1", "conditions": "5 µM, 2 h, pH 7.4", "endpoint": "efflux ratio", "value": 4.92}
